One data set concerns the target ABCB1 (Homo sapiens, UniProt P08183). The experiment in a line: Inhibition of ABCB1 in human KBV1 cells at 10 uM measured after 10 mins by calcein-AM dye based fluorescence assay relative to 10 uM tariquidar. It counts as cell-based. The following applies: probe calcein-AM.
The target of data set [1] is T1, Broad substrate specificity ATP-binding cassette transporter ABCG2 (Homo sapiens, UniProt Q9UNQ0).
T1 sequence (Q9UNQ0 whole entry): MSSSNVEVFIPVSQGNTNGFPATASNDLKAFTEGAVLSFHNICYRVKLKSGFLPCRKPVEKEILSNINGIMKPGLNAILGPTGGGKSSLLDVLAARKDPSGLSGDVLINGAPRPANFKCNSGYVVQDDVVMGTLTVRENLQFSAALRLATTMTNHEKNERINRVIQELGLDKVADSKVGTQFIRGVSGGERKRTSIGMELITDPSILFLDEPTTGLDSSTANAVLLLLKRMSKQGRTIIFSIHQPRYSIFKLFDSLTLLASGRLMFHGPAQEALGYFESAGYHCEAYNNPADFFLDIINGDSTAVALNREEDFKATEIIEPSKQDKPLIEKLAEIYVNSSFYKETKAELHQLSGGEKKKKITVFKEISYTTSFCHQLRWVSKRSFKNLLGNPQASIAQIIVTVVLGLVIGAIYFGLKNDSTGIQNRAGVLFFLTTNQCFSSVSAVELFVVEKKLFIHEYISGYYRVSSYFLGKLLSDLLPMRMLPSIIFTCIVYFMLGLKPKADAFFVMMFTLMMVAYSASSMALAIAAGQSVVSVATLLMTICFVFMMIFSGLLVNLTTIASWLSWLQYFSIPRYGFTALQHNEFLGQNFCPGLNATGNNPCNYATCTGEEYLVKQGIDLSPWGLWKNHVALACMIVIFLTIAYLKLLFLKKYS
The experiment in a line: Inhibition of ABCG2 in human MCF7/Topo cells after 2 hrs by Hoechst 33342 staining based fluorescence assay. Format: cell-based. The gist of the method:
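ABCG2-overexpressing MCF-7/Topo cells, Hoechst 33342 accumulation in microplate format; inhibition expressed relative to 10 μM FTC (100%). Relative IC50 taken as the midpoint between lower and upper plateaus of each compound's own concentration–response curve, from four-parameter fit; mean ± SEM of three independent experiments in triplicate.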

Another data set addresses T2, ABCG2 (Homo sapiens, UniProt Q9UNQ0).
T2 sequence (Q9UNQ0 whole entry): T1 sequence (Q9UNQ0 whole entry)
Kind of data set: Inhibition of ABCG2 in human MCF7/Topo cells at 100 uM after 2 hrs by Hoechst 33342 staining based fluorescence assay relative to 10 uM FTC. It counts as cell-based. To be noted: probe Hoechst 33342, read-out: Imax. The essentials:
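Hoechst 33342 microplate assay in ABCG2-overexpressing MCF-7/Topo cells; maximal inhibitory effect taken as inhibition at the highest concentration (100 μM) of compound, expressed relative to the inhibition from 10 μM FTC set as 100%.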

Data set [2] in a line: Stability of the compound in DMEM measured over 24 hrs by HPLC analysis. It counts as physicochemical. The essentials:
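Compounds incubated in assay medium (DMEM with 10% fetal calf serum) at 37 °C; aliquots analysed by HPLC over 24 h for cleavage or degradation products.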

A further data set has as its target ABCC1 (Homo sapiens, UniProt P33527). Kind of data set: Inhibition of human ABCC1 expressed in MDCK2 cells at 10 uM after 60 mins by calcein-AM dye based fluorescence assay relative to 30 uM reversan. Format: cell-based. To be noted: MDCK2 cells that express human ABCC1, probe calcein-AM.
The target of data set [3] is T1, Broad substrate specificity ATP-binding cassette transporter ABCG2. The experiment in a line: Inhibition of ABCG2 (unknown origin) expressed in MDCK2 cells incubated for 30 mins measured at 60 secs interval for 120 mins by Hoechst 33342 staining based fluorescence assay. It counts as cell-based.
Data set [4] in a line: Cytotoxicity against human MCF7/Topo cells at 0.1 to 10 uM measured up to 120 hrs by crystal violet staining based assay. It counts as cell-based. The essentials:
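Kinetic chemosensitivity assay on proliferating ABCG2-overexpressing MCF-7/Topo cells under long-term exposure at 100 nM, 1, 3 and 10 μM; 100 nM vinblastine as positive control, DMSO vehicle as negative control; growth curves followed over time.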

In data set [5] the target is T1, Broad substrate specificity ATP-binding cassette transporter ABCG2. Kind of data set: Inhibition of ABCG2 (unknown origin) expressed in HEK293 cells assessed as reduction in mitoxantrone efflux measured after 30 mins by fluorescence assay. It counts as cell-based.

Sequence of ABCC1 (P33527 whole entry): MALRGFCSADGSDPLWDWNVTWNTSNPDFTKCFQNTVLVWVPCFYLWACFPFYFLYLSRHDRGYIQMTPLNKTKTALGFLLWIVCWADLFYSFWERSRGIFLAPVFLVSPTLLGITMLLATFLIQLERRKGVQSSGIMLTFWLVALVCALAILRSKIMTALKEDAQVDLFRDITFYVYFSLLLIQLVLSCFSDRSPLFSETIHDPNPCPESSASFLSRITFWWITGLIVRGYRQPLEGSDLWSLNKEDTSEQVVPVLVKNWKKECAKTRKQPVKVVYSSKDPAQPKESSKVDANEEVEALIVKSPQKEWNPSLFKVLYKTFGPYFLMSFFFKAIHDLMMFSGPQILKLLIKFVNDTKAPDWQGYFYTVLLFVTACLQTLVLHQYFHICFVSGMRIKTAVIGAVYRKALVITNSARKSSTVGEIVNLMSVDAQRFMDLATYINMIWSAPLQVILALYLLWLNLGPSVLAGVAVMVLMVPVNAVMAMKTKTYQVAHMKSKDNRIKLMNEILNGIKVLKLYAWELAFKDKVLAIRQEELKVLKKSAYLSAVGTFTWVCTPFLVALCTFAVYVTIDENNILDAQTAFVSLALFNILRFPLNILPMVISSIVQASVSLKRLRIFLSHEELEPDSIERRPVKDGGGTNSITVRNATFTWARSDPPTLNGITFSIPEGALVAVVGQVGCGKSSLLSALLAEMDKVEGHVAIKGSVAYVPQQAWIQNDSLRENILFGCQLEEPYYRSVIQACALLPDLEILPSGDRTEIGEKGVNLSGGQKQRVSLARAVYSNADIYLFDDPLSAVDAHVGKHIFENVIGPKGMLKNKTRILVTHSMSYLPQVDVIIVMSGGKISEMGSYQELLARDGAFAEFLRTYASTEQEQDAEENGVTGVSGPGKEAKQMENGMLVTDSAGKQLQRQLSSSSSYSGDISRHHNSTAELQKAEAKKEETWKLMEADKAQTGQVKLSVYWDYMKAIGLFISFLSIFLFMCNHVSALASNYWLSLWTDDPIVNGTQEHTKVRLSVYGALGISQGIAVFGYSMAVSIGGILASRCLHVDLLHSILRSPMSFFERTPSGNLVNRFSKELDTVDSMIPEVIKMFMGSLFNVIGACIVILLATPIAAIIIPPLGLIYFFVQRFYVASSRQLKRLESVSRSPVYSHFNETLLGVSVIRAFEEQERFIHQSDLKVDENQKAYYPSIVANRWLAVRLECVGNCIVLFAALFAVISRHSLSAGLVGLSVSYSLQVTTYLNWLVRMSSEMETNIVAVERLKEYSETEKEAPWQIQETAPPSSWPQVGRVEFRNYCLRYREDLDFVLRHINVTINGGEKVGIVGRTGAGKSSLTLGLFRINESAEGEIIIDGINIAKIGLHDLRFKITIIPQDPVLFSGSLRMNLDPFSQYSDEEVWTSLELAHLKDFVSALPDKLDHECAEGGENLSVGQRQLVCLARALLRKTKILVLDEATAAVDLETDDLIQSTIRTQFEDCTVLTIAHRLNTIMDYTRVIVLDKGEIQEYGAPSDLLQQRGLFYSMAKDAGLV
Sequence of ABCB1 (P08183 whole entry): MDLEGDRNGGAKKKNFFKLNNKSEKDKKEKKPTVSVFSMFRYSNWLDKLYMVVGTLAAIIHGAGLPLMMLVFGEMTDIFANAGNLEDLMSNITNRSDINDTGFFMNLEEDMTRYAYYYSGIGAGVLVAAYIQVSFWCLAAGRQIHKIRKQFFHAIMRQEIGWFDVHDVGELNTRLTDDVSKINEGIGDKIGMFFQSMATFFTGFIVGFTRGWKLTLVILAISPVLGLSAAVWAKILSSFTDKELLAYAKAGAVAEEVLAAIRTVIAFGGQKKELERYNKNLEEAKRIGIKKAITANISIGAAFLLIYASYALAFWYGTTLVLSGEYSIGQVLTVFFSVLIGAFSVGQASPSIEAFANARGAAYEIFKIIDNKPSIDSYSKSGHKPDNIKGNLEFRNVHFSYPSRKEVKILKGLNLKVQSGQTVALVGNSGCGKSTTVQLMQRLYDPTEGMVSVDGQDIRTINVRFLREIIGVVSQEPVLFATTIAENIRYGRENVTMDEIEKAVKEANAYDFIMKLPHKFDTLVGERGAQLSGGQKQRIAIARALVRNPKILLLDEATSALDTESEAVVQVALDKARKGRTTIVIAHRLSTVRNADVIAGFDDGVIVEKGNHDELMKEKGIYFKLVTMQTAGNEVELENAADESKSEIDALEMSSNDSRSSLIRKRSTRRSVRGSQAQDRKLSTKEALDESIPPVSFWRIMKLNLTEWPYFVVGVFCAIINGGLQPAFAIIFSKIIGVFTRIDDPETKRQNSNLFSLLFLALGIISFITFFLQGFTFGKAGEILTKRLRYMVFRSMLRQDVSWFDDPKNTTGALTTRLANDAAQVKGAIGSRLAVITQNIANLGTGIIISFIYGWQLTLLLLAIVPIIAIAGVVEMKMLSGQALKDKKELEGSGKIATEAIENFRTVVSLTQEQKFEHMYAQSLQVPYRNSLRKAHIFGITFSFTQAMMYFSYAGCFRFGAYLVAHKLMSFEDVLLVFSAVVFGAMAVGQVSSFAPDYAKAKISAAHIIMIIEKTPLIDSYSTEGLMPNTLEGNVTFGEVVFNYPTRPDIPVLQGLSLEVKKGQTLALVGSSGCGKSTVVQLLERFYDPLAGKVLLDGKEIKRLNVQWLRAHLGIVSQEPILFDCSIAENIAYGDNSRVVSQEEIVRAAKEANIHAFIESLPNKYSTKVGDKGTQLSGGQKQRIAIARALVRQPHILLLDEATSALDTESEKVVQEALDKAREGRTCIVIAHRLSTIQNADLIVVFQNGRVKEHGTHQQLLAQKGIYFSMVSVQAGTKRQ

As for `COCCOCCOCCOc1cc2c(cc1OC)CCN(CCOc1ccc(/C=C/C(=O)c3cccc(NC(=O)c4ccc5ccccc5n4)c3)cc1)C2`, the inhibition – broadly, the share of the control response that was lost under treatment – at 10 min, 10 µM at ABCB1 was < 25%. Besides, the IC50 (as a rule, the concentration that gives 50% inhibition) in data set [1] came to 2830 nM. The Emax at 2 h, 100 µM on ABCG2 is 81%. Also, in data set [2], the Stability result is listed as “Stable”. For the same molecule, the inhibition at 1 h, 10 µM at ABCC1 was < 25%.
`COc1cc2c(cc1OC)CN(CCOc1ccc(/C=C/C(=O)c3cccc(NC(=O)c4ccc5ccccc5n4)c3)cc1)CC2`: the inhibition at 10 min, 10 µM at ABCB1 is < 25%. The molecule further displayed an IC50 in data set [1] of 4080 nM. The Emax at 2 h, 100 µM at ABCG2 came out at 79%. Further, in data set [2], the Stability result is listed as “Stable”. Further, the inhibition at 1 h, 10 µM on ABCC1 was < 25%.
On to `COCCOCCOCCOc1cc2c(cc1OC)CCN(CC(=O)c1cccc(NC(=O)c3ccc4ccccc4n3)c1)C2`, for which the inhibition at 10 min, 10 µM on ABCB1 is < 25%. The same molecule registered an IC50 in data set [1] of 1130 nM. Besides, on ABCG2, the Emax at 2 h, 100 µM was 47%. Further, the Stability result in data set [2] was “Stable”. Moreover, the inhibition at 1 h, 10 µM on ABCC1 was < 25%.
`COCCOc1cc2c(cc1OC)CCN(CC(=O)c1cccc(NC(=O)c3ccc4ccccc4n3)c1)C2`: the inhibition at 10 min, 10 µM on ABCB1 is < 25%. In data set [1], this molecule displayed an IC50 of 14400 nM. Further, the Emax at 2 h, 100 µM at ABCG2 is 55%. The Stability entry in data set [2] is on record as “Stable”. At ABCC1, the inhibition at 1 h, 10 µM was < 25%.
`COc1ccc(/C=C/C(=O)c2ccccc2NC(=O)c2cccs2)cc1OC` showed an IC50 in data set [3] of 501 nM.
Turning to `COCCOc1cc2c(cc1OC)CCN(CCOc1ccc(/C=C/C(=O)c3cccc(NC(=O)c4ccc5ccccc5n4)c3)cc1)C2`, the inhibition at 10 min, 10 µM at ABCB1 was < 25%. The molecule further registered a half-inhibitory concentration (IC50) in data set [1] of 2130 nM. The Emax at 2 h, 100 µM at ABCG2 was 72%. Also, in data set [2], the Stability entry is listed as “Stable”. In addition, the inhibition at 1 h, 10 µM on ABCC1 is < 25%.
Consider `COCCOc1cc2c(cc1OC)CCN(CCOc1ccc(/C=C/C(=O)c3ccc(C)c(NC(=O)c4ccc5ccccc5n4)c3)cc1)C2`, for which, on ABCB1, the inhibition at 10 min, 10 µM is < 25%. Further, the IC50 in data set [1] stood at 1550 nM. Moreover, the Emax at 2 h, 100 µM at ABCG2 turned out to be 97%. Further, in data set [2], the Stability entry was “Stable”. The inhibition at 1 h, 10 µM on ABCC1 was < 25%.
As for `COc1cc2c(cc1OC)CN(CCOc1ccc(/C=C/C(=O)c3ccc(C)c(NC(=O)c4ccc5ccccc5n4)c3)cc1)CC2`, the Activity result in data set [4] is “Dose-dependent effect”. Further, the inhibition at 10 min, 10 µM at ABCB1 was < 25%. In data set [1], the IC50 was determined as 880 nM. Besides, the Emax at 2 h, 100 µM at ABCG2 was 86%. Further, the Stability entry in data set [2] is reported as “Stable”. In addition, the inhibition at 1 h, 10 µM on ABCC1 is < 25%.
Consider `COCCOCCOCCOc1cc2c(cc1OC)CCN(CCOc1ccc(/C=C/C(=O)c3ccc(C)c(NC(=O)c4ccc5ccccc5n4)c3)cc1)C2`, for which, at ABCB1, the inhibition at 10 min, 10 µM is < 25%. Further, in data set [1], the IC50 came to 2720 nM. For the same molecule, the Emax at 2 h, 100 µM on ABCG2 is 111%. Besides, the Stability entry in data set [2] is given as “Stable”. Moreover, the inhibition at 1 h, 10 µM at ABCC1 was < 25%.
With `COc1cc2c(cc1OC)CN(CC(=O)c1ccc(C)c(NC(=O)c3ccc4ccccc4n3)c1)CC2`, at ABCB1, the inhibition at 10 min, 10 µM was < 25%. Also, in data set [1], the IC50 was determined as 8760 nM. Besides, the Emax at 2 h, 100 µM at ABCG2 is 77%. Moreover, the Stability result in data set [2] was “Stable”. Also, the inhibition at 1 h, 10 µM on ABCC1 was < 25%.
Take `COc1cc2c(cc1OC)CN(CC(=O)c1cccc(NC(=O)c3ccc4ccccc4n3)c1)CC2`: the inhibition at 10 min, 10 µM on ABCB1 is < 25%. The molecule also showed an IC50 in data set [1] of 6730 nM. The Emax at 2 h, 100 µM at ABCG2 stood at 77%. Also, the Stability entry in data set [2] is listed as “Stable”. Further, the inhibition at 1 h, 10 µM on ABCC1 is < 25%.
On to `COCCOCCOCCOc1cc2c(cc1OC)CCN(CC(=O)c1ccc(C)c(NC(=O)c3ccc4ccccc4n3)c1)C2`, for which the Activity entry in data set [4] is recorded as “Non-Toxic”. Further, on ABCB1, the inhibition at 10 min, 10 µM was < 25%. Besides, in data set [1], the half-maximal inhibitory concentration (IC50) was found to be 6650 nM. Also, the Emax at 2 h, 100 µM on ABCG2 was determined as 86%. Moreover, the Stability entry in data set [2] is “Stable”. At ABCC1, the inhibition at 1 h, 10 µM was < 25%.
In the case of `COc1cc(OC)c(C(=O)/C=C/c2ccc3nccnc3c2)cc1OC`, the IC50 in data set [5] turned out to be 1400 nM.
Regarding `COCCOc1cc2c(cc1OC)CCN(CC(=O)c1ccc(C)c(NC(=O)c3ccc4ccccc4n3)c1)C2`, the inhibition at 10 min, 10 µM at ABCB1 is < 25%. The IC50 in data set [1] is 23200 nM. Further, the Emax at 2 h, 100 µM at ABCG2 was determined as 79%. Further, in data set [2], the Stability result is listed as “Stable”. In addition, at ABCC1, the inhibition at 1 h, 10 µM is < 25%.
